Type in all cases: functional, cell-based
For one assay, the system named is THP-1. The assay can be described thus: Antiproliferative activity against human THP1 cells after 48 hrs by MTT assay. The conditions noted are these: THP-1, 48 h. Put shortly: (§1)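 Cells in exponential growth exposed to a range of test concentrations for 48 h; growth inhibition read by MTT. IC50 taken as the concentration giving a 50% fall in cell number relative to untreated control cultures, derived by regression analysis.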
For orientation: Tetrazolium dyes change colour on reduction, which living cells bring about.

The test system of a further assay is U-937. The assay can be described thus: Antiproliferative activity against human U937 cells after 48 hrs by MTT assay. The note with it: U-937, 48 h. An outline of the steps: as §1
The subject of another assay is A-375. As to the kind of experiment: Antiproliferative activity against human A375 cells after 48 hrs by MTT assay. The note with it: A-375, 48 h. Put shortly:
as §1

≈ marks a conversion by molar mass, not a printed value.

Consider `Oc1ccc(CC[C@@H](O)C[C@@H](O)CCc2ccccc2)cc1`, for which the results for the IC50 in the assay on THP-1, with U-937 and with A-375 were 12.6 µg/mL (≈ 42 µM), 33 µg/mL (≈ 110 µM) and 57.8 µg/mL (≈ 192 µM), respectively.

Consider `Oc1ccc(CC[C@H](O)C[C@@H](O)CCc2ccccc2)cc1`, for which the results for the IC50 in the assay with THP-1, with U-937 and with A-375 were 12.8 µg/mL (≈ 42.7 µM), 31.1 µg/mL (≈ 103 µM) and 56.3 µg/mL (≈ 187 µM), respectively.

As for `O[C@@H](CCc1ccccc1)C[C@@H](O)CCc1ccccc1`, the IC50 (usually the concentration that inhibits the measured activity by half) worked out at 99.8 µg/mL (≈ 351 µM) with THP-1, 128 µg/mL (≈ 451 µM) with U-937 and 148 µg/mL (≈ 520 µM) with A-375.

For `O[C@H](CCc1ccccc1)C[C@@H](O)CCc1ccccc1`, the figures for the IC50 in the assay on THP-1, in the assay with U-937 and in the assay with A-375 were 40.5 µg/mL (≈ 142 µM), 188 µg/mL (≈ 660 µM) and 164 µg/mL (≈ 578 µM), respectively.

As to `COc1cc(CC[C@H](O)C[C@@H](O)CCc2ccccc2)ccc1O`, the IC50 with THP-1 was 42.7 µg/mL (≈ 129 µM); in the assay on U-937 it was 27.7 µg/mL (≈ 83.7 µM); in the assay with A-375 it was 69.1 µg/mL (≈ 209 µM).

Regarding `COc1cc(CC[C@@H](O)C[C@@H](O)CCc2ccccc2)ccc1O`, the IC50 in the assay with THP-1 is 72.2 µg/mL (≈ 219 µM); in the assay on U-937, 32.7 µg/mL (≈ 98.9 µM); in the assay on A-375 it was 75.2 µg/mL (≈ 228 µM).
